Source: ChEMBL document CHEMBL1287652, “QSAR modeling, synthesis and bioassay of diverse leukemia RPMI-8226 cell line active agents” (2010)

How the values were obtained:
Assay type in all cases: functional
CCRF-CEM = assay: Antitumor activity against human CCRF-CEM cells at 10 uM after 48 hrs by sulforhodamine B assay relative to control; conditions: values are per cent of control
Method in brief: (§1)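 Single-dose screen in a 55-line panel. Cells in RPMI-1640 with 5% FBS and 2 mM glutamine were preincubated for 24 h, then exposed to compound (DMSO stock diluted in medium) for 48 h at 37 °C with 5% CO2. Cells were fixed with cold TCA, stained with 0.4% SRB in 1% acetic acid, and dye was solubilized in 10 mM Tris base and read at 515 nm. Growth is given as percent of untreated control.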

UACC-62 = assay: Antitumor activity against human UACC62 cells at 10 uM after 48 hrs by sulforhodamine B assay relative to control; conditions: UACC-62, 48 h, values are per cent of control
Method in brief: (§2)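 NCI panel line grown in RPMI-1640 with 5% FBS and 2 mM L-glutamine, plated at 5000–40,000 cells/well, 24 h preincubation. Single final 10 µM from DMSO stock, 48 h at 37 °C, 5% CO2. TCA fixation (10% adherent, 16% suspension), SRB stain, absorbance 515 nm. Percent growth relative to untreated control.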

HCT-15 = assay: Antitumor activity against human HCT15 cells at 10 uM after 48 hrs by sulforhodamine B assay relative to control; conditions: HCT-15, 48 h, values are per cent of control; method in brief: as §1
SN12C = assay: Antitumor activity against human SN12C cells at 10 uM after 48 hrs by sulforhodamine B assay relative to control; conditions: values are per cent of control
Method in brief: (§3)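 NCI panel lines were grown in RPMI-1640 with 5% FBS and 2 mM L-glutamine and seeded at 5000–40,000 cells/well according to doubling time. After 24 h at 37 °C, 5% CO2, one dose from a DMSO stock was added for 48 h. Cells were TCA-fixed (10% final adherent, 16% suspension), SRB-stained and read at 515 nm. Percent growth is relative to untreated control.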

HOP-92 = assay: Antitumor activity against human HOP92 cells at 10 uM after 48 hrs by sulforhodamine B assay relative to control; conditions: HOP-92, 48 h, values are per cent of control; method in brief: as §1
HL-60(TB) = assay: Antitumor activity against human HL-60(TB) cells at 10 uM after 48 hrs by sulforhodamine B assay relative to control; conditions: HL-60, 48 h
Method in brief: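 Single-dose NCI screen. Cells were in RPMI-1640 with 5% FBS and 2 mM L-glutamine, plated by doubling time and held 24 h at 37 °C in 5% CO2 before dosing. Exposure was 48 h. Suspension cells were fixed in situ with TCA (final 16%), SRB-stained, and read at 515 nm. Percentage growth was expressed relative to untreated control cells.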

Malme-3M = assay: Antitumor activity against human MALME-3M cells at 10 uM after 48 hrs by sulforhodamine B assay relative to control; conditions: values are per cent of control; method in brief: as §1
MDA-MB-435 = assay: Antitumor activity against human MDA-MB-435 cells at 10 uM after 48 hrs by sulforhodamine B assay relative to control; conditions: MDA-MB-435, 48 h, values are per cent of control; method in brief: as §1
SK-OV-3 = assay: Antitumor activity against human SKOV3 cells at 10 uM after 48 hrs by sulforhodamine B assay relative to control; conditions: SK-OV-3, 48 h, values are per cent of control; method in brief: as §3
OVCAR-8 [1] = assay: Antitumor activity against human OVCAR8 cells at 10 uM after 48 hrs by sulforhodamine B assay relative to control; conditions: OVCAR-8, 48 h, values are per cent of control; method in brief: as §3
SK-MEL-5 = assay: Antitumor activity against human SK-MEL-5 cells at 10 uM after 48 hrs by sulforhodamine B assay relative to control; conditions: SK-MEL-5, 48 h, values are per cent of control; method in brief: as §3
LOX IMVI = assay: Antitumor activity against human LOXIMVI cells at 10 uM after 48 hrs by sulforhodamine B assay relative to control; conditions: values are per cent of control; method in brief: as §1
SF-295 = assay: Antitumor activity against human SF295 cells at 10 uM after 48 hrs by sulforhodamine B assay relative to control; conditions: SF-295, 48 h, values are per cent of control; method in brief: as §3
SF-539 = assay: Antitumor activity against human SF539 cells at 10 uM after 48 hrs by sulforhodamine B assay relative to control; conditions: SF-539, 48 h, values are per cent of control; method in brief: as §3
HT-29 = assay: Antitumor activity against human HT-29 cells at 10 uM after 48 hrs by sulforhodamine B assay relative to control; conditions: HT-29, 48 h, values are per cent of control; method in brief: as §1
KM12 = assay: Antitumor activity against human KM12 cells at 10 uM after 48 hrs by sulforhodamine B assay relative to control; conditions: KM12, 48 h, values are per cent of control; method in brief: as §1
ACHN = assay: Antitumor activity against human ACHN cells at 10 uM after 48 hrs by sulforhodamine B assay relative to control; conditions: values are per cent of control; method in brief: as §1
TK-10 = assay: Antitumor activity against human TK10 cells at 10 uM after 48 hrs by sulforhodamine B assay relative to control; conditions: TK-10, 48 h, values are per cent of control; method in brief: as §2
786-0 = assay: Antitumor activity against human 786-0 cells at 10 uM after 48 hrs by sulforhodamine B assay relative to control; conditions: 786-0, 48 h, values are per cent of control; method in brief: as §1
HCT-116 = assay: Antitumor activity against human HCT116 cells at 10 uM after 48 hrs by sulforhodamine B assay relative to control; conditions: HCT-116, 48 h, values are per cent of control; method in brief: as §1
COLO 205 = assay: Antitumor activity against human COLO205 cells at 10 uM after 48 hrs by sulforhodamine B assay relative to control; conditions: COLO 205, 48 h, values are per cent of control; method in brief: as §1
NCI-H226 = assay: Antitumor activity against human NCI-H226 cells at 10 uM after 48 hrs by sulforhodamine B assay relative to control; conditions: NCI-H226, 48 h, values are per cent of control; method in brief: as §3
NCI-H322M = assay: Antitumor activity against human NCI-H322M cells at 10 uM after 48 hrs by sulforhodamine B assay relative to control; conditions: values are per cent of control; method in brief: as §3
SR = assay: Antitumor activity against human SR cells at 10 uM after 48 hrs by sulforhodamine B assay relative to control; conditions: values are per cent of control; method in brief: as §2
OVCAR-8 [2] = assay: Antitumor activity against human OVCAR8 cells after 48 hrs by sulforhodamine B assay; conditions: OVCAR-8, 48 h
Method in brief: (§4)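 Cells were cultured in RPMI-1640 (5% FBS, 2 mM L-glutamine), pre-incubated for 24 h with time-zero plates TCA-fixed, then exposed for 48 h to five serial dilutions. The SRB read-out at 515 nm used time-zero, control and test absorbances. GI50 solves [(Ti−Tz)/(C−Tz)]×100 = 50 (net protein increase). TGI is the concentration giving 100% growth inhibition.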

MOLT-4 = assay: Antitumor activity against human MOLT4 cells after 48 hrs by sulforhodamine B assay; conditions: MOLT-4, 48 h; method in brief: as §4

Compound	growth, % of control at 10 µM (UACC-62) [%]	growth, % of control at 10 µM (HCT-15) [%]	growth, % of control at 10 µM (SN12C) [%]	inhibition at 10 µM (HL-60(TB)) [%]	growth, % of control at 10 µM (Malme-3M) [%]	growth, % of control at 10 µM (MDA-MB-435) [%]	growth, % of control at 10 µM (SK-OV-3) [%]	growth, % of control at 10 µM (OVCAR-8 [1]) [%]	growth, % of control at 10 µM (SK-MEL-5) [%]	growth, % of control at 10 µM (LOX IMVI) [%]	growth, % of control at 10 µM (SF-295) [%]	growth, % of control at 10 µM (SF-539) [%]	growth, % of control at 10 µM (HT-29) [%]	growth, % of control at 10 µM (KM12) [%]	growth, % of control at 10 µM (ACHN) [%]	growth, % of control at 10 µM (TK-10) [%]	growth, % of control at 10 µM (786-0) [%]	growth, % of control at 10 µM (HCT-116) [%]	growth, % of control at 10 µM (COLO 205) [%]	growth, % of control at 10 µM (NCI-H226) [%]	other results
O=C(Nc1ccc(Cl)cc1)Nc1ccc(OCCCOc2ccc(NC(=O)Nc3ccc(Cl)cc3)cc2)cc1	98.9	117	105	105	101	110	122	64.1	> 100	98.1	97.3	91.8	114	110	106	129	93.7	94.8	166	123	growth, % of control at 10 µM (CCRF-CEM): 157%; growth, % of control at 10 µM (HOP-92): 181%; growth, % of control at 10 µM (NCI-H322M): 102%; growth, % of control at 10 µM (SR): 88.7%
COc1ccc(NC(=O)Nc2ccc(OCCCOc3ccc(NC(=O)Nc4ccc(OC)cc4)cc3)cc2)cc1	109	118	87.3	90.4	93.3	109	88.4	70.1	99.5	99.3	71.7	86.7	107	117	> 100	123	86.9	83.3	124	121	growth, % of control at 10 µM (HOP-92): 81.5%; growth, % of control at 10 µM (NCI-H322M): 90.2%; growth, % of control at 10 µM (SR): 90.4%
COc1ccc(NC(=O)Nc2ccccc2OCCCOc2ccccc2NC(=O)Nc2ccc(OC)cc2)cc1	3.9	65.5	-21.3	18.8	55.1	41.6	7.9	-65.3	48.7	23.7	49	-29.6	54.9	23.8	46.3	22	-31.5	-36.8	18.6	87.1	growth, % of control at 10 µM (CCRF-CEM): -7.12%; GI50 (OVCAR-8 [2]): 8.9 µM; TGI (OVCAR-8 [2]): > 100 µM; GI50 (MOLT-4): 17.7 µM; TGI (MOLT-4): 36.6 µM; growth, % of control at 10 µM (NCI-H322M): 82.4%; growth, % of control at 10 µM (SR): -39.7%
